# According to PubChem BioAssay:
# Activity calls are given as the source filed them.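 Rule for the calls, unless noted: active = viability at or below 30% in both replicate assays; inconclusive = viability at or below 30% in just one of the two assays; inactive = the rest.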
# Columns and labels:
# [1] = reduced viability of SK-BR-3 breast cancer cells – cell-based, 24 h, human, pilot screen (AID 572;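 active = viability at or below 10% of carrier control in both of two separate runs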;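 note: compound exposure lasted between 18 and 24 h rather than exactly 24 h; 100% = carrier-treated control wells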); conditions: SK-BR-3 viability, CellTiter-Glo luminescence, at 10 µM, stronger effect = lower value
# [2] = HUVEC growth inhibition – cell-based, human, primary screen (AID 575); conditions: HUVEC proliferation, CellTiter-Glo luminescence, 72 h; at 10 µM; stronger effect = lower value;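 note: 100% = median of untreated cell wells with 0.1% DMSO on each plate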
# How it was run: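 Test system: HUVEC primary cells. Quantity: 1250 endothelial cells in each well. Dosing: single-point 10 µM, DMSO 0.1% final. Incubation: 72 h treatment at 37 °C. Measured by: CTG luminescence. Control set: DMSO cell controls and MePR drug controls. Plate: collagen-coated 384-well format.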
# [3] = H69AR cell proliferation blockers – human, duplicate replicates, primary screen (AID 580;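 active = viability at or under a set limit in both replicates, limit being median viability minus 3 SD, cut at about 48% in these data, passing the limit was not always enough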;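 note: 100% = mean luminescence of untreated wells and 0% = no signal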); conditions: H69AR lung tumor cells viability, ATP luminescence, 72 h; at 10 µM; stronger effect = lower value
# [4] = MRP1 drug-resistance reversers in H69AR cells – cell-based, doxorubicin co-treatment, pilot screen (AID 601;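 active = viability loss from added drug above about 55%, and viability with drug at most 40%, in both replicates, limit read from the data, passing the limit was not always enough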); conditions: CellTiter-Glo, 72 h, at 10 µM; for differential viability (reversal): stronger effect = higher value
# [5] = yeast transport mutant growth inhibition pilot in 384-well plates, post-Golgi transport modulator project (AID 636; in the data active = inhibition above about 31%); conditions: absorbance 615 nm, about 18 h, stronger effect = higher value
# [6] = growth suppression of yeast trafficking mutant, preliminary HTS, modulators of trafficking downstream of Golgi apparatus project, 1536-format plate, OD 615 nm (AID 637; in the data active = inhibition above about 30%); conditions: yeast transport mutant growth, absorbance 615 nm, 18 h; stronger effect = higher value
# [7] = H69AR cells + 2 uM doxorubicin, measured here: viability with 2 uM doxorubicin, stronger effect = lower value
# [8] = H69AR cells, compound alone cytotoxicity
Compound,viability [1],viability [2],viability [3],differential viability (reversal) ([4]; H69AR cells + 2 uM doxorubicin),"viability [4, 7] [%]","viability [4, 8] [%]",inhibition [5],inhibition [6]
O=C(Nc1ccc(F)cc1)NC1CCN(Cc2nnnn2Cc2ccco2)CC1,92% (inactive),70.5% (inactive),88.2% (inactive),-0.315% (inactive),88.5,88.2,-5.21% (inactive),-7.9% (inactive)
CCn1nc(C(=O)O)c(=O)c2cc3c(cc21)OCO3,69% (inactive),86.7% (inactive),106% (inactive),6.56% (inactive),99.3,106,-1.17% (inactive),1.83% (inactive)
COCCSc1nnc(NC(=O)CSCc2ccccc2)s1,102% (inactive),103% (inactive),93.1% (inactive),6.87% (inactive),86.3,93.1,-11% (inactive),0.97% (inactive)
CC(=O)NC(C)C(=O)OCc1ccc(Cl)cc1Cl (configuration not stated),66% (inactive),99.5% (inactive),103% (inactive),7.35% (inactive),95.2,103,-4.79% (inactive),-1.27% (inactive)
COc1ccccc1OCc1nc2ccccc2[nH]1,69% (inactive),88.5% (inactive),99.3% (inactive),-5.04% (inactive),104,99.3,-6.16% (inactive),-0.55% (inactive)
CCOC(=O)CNC(=O)CSc1nnnn1-c1cc(C)ccc1C,105% (inactive),105% (inactive),110% (inactive),12.1% (inactive),98.1,110,-2.08% (inactive),-1.48% (inactive)
CSc1nnc(-c2ccccc2)n1C,121% (inactive),102% (inactive),102% (inactive),6.17% (inactive),95.5,102,-8.36% (inactive),-0.55% (inactive)
O=C(Nc1ccccc1C(=O)O)c1cccc(NC(=O)c2ccc(Br)o2)c1,91% (inactive),80% (inactive),102% (inactive),7.51% (inactive),94.4,102,-10.8% (inactive),-1.82% (inactive)
CCC(C)n1ncn(-c2ccc(N3CCN(c4ccc(OCC5COC(Cn6cncn6)(c6ccc(Cl)cc6Cl)O5)cc4)CC3)cc2)c1=O (configuration not stated),84% (inactive),7.76% (active),69.8% (inactive),-1.92% (inactive),71.8,69.8,100% (active),96.7% (active)
CCOC(=O)C1=C(C)NC(C)=C(C(=O)OC)C1c1cccc([N+](=O)[O-])c1 (configuration not stated),68% (inactive),58% (inactive),83% (inactive),-14.7% (inactive),97.7,83,5.58% (inactive),-1.17% (inactive)
COc1ccc(C)cc1-n1nnnc1SC/C(O)=C(\C#N)c1nc2ccccc2[nH]1,96% (inactive),86.6% (inactive),85.2% (inactive),-13.1% (inactive),98.4,85.2,-4.11% (inactive),1.27% (inactive)
CCOc1nc(OCC)nc(N2CCC(C)CC2)n1,91% (inactive),108% (inactive),84.9% (inactive),-10.5% (inactive),95.4,84.9,-5% (inactive),31.4% (active)
CCc1c(C)nc2ncnn2c1N1CCC(C(=O)NCc2cccc(OC)c2)CC1,134% (inactive),85.8% (inactive),89.9% (inactive),-9.81% (inactive),99.7,89.9,-3.7% (inactive),-1.29% (inactive)
C1COC(NC(C2CC2)C2CC2)=N1,94% (inactive),77.3% (inactive),84.9% (inactive),5.27% (inactive),79.6,84.9,-1.3% (inactive),-5.17% (inactive)
Cc1nc(NC(=O)C23CCC(C)(C(=O)O2)C3(C)C)sc1C (configuration not stated),133% (inactive),107% (inactive),99.2% (inactive),13.9% (inactive),85.4,99.2,-2.99% (inactive),0.16% (inactive)
NC(=O)c1ccsc1NC(=O)COC(=O)Cc1ccsc1,87% (inactive),100% (inactive),110% (inactive),-0.11% (inactive),110,110,-4.25% (inactive),1.27% (inactive)
CCc1nnc(NC(=O)CSc2nnc(-c3ccccc3OC)n2-c2ccccc2)s1,77% (inactive),108% (inactive),85.2% (inactive),-1.85% (inactive),87,85.2,-1.73% (inactive),-1.45% (inactive)
COc1cc2c(C#N)c(N3CCOCC3)nc(N)c2c(N)n1,85% (inactive),90% (inactive),75.2% (inactive),8.29% (inactive),67,75.2,-0.13% (inactive),0.82% (inactive)
CCCCNC(=O)OCCNC(=O)NC,98% (inactive),95.9% (inactive),98.1% (inactive),7.46% (inactive),90.7,98.1,-4.05% (inactive),-5.45% (inactive)
CCC(=O)Nc1nn(C)c2nc3c(C)cccc3cc12,92% (inactive),105% (inactive),104% (inactive),17.2% (inactive),86.4,104,-3.47% (inactive),-4.18% (inactive)
CCOC(=O)C1C2C=CC3(CN(Cc4ccco4)C(=O)C13)O2 (configuration not stated),97% (inactive),95.6% (inactive),96.5% (inactive),6.86% (inactive),89.7,96.5,-6.99% (inactive),1.45% (inactive)
Cc1cc(C)n(C(C)n2nc(C)cc2C)n1,107% (inactive),103% (inactive),87.8% (inactive),9.01% (inactive),78.8,87.8,-7.87% (inactive),-0.91% (inactive)
COC(=O)Nc1sc2c(c1C(N)=O)CCCCCC2,89% (inactive),105% (inactive),99.5% (inactive),19.3% (inactive),80.2,99.5,-1.82% (inactive),5.25% (inactive)
COc1ccccc1N(CC(=O)NC1CCCC1)C(=O)c1csnn1,97% (inactive),89.7% (inactive),90% (inactive),32.5% (inactive),57.5,90,-1.47% (inactive),-8.36% (inactive)
